Consider 31 molecules from ChEMBL document CHEMBL4308874, “Discovery and optimization of 3,4,5-trimethoxyphenyl substituted triazolylthioacetamides as potent tubulin polymerization inhibitors” (Bioorg Med Chem Lett, 2019).

SMILES strings stand for the structures.

One test deals with MCF7. The test can be described thus: Cytotoxicity against human MCF7 cells assessed as inhibition of cell growth after 48 hrs by MTT assay. Particulars: MCF7, 48 h. Type of test: functional, cell-based.
Test [1] deals with HeLa. As to the kind of experiment: Cytotoxicity against human HeLa cells assessed as inhibition of cell growth after 48 hrs by MTT assay. It is filed as functional, cell-based. (In general: Tetrazolium dyes change colour on reduction, which living cells bring about.)
A further test has as its system HCT-116. As to the kind of experiment: Cytotoxicity against human HCT116 cells assessed as inhibition of cell growth after 48 hrs by MTT assay. Type of test: functional, cell-based. Particulars: HCT-116, 48 h.
In another test the test system is HT-29. As to the kind of experiment: Cytotoxicity against human HT-29 cells assessed as inhibition of cell growth after 48 hrs by MTT assay. Type of test: functional, cell-based. The conditions noted are these: HT-29, 48 h.
The subject of another test is HEK293. The test can be described thus: Cytotoxicity against HEK293 cells assessed as inhibition of cell growth after 48 hrs by MTT assay. It is filed as cell-based. Particulars: Homo sapiens, HEK293, 48 h.
Test [2] deals with HeLa. As to the kind of experiment: Cell cycle arrest in human HeLa cells assessed as accumulation at G2/M phase after 48 hrs by propidium iodide staining based flow cytometry. Type of test: functional. (In flow cytometry, cells or beads pass a laser one at a time.)
For test [3], the system named is HeLa. As to the kind of experiment: Cell cycle arrest in human HeLa cells assessed as accumulation at G0/G1 phase at 0.25 uM after 48 hrs by propidium iodide staining based flow cytometry (reference value: 66.77%). Type of test: functional.
Test [4] concerns HeLa. The test can be described thus: Cell cycle arrest in human HeLa cells assessed as accumulation at G0/G1 phase at 0.5 uM after 48 hrs by propidium iodide staining based flow cytometry (reference value: 66.77%). It is filed as functional.
For test [5], the system named is HeLa. The test can be described thus: Cell cycle arrest in human HeLa cells assessed as accumulation at S phase at 0.25 uM after 48 hrs by propidium iodide staining based flow cytometry (reference value: 20.31%). Type of test: functional.
In test [6] the test system is HeLa. The test can be described thus: Cell cycle arrest in human HeLa cells assessed as accumulation at S phase at 0.5 uM after 48 hrs by propidium iodide staining based flow cytometry (reference value: 20.31%). Type of test: functional.
Test [7] concerns HeLa. As to the kind of experiment: Cell cycle arrest in human HeLa cells assessed as accumulation at G2/M phase at 0.25 uM after 48 hrs by propidium iodide staining based flow cytometry (reference value: 12.91%). It is filed as functional.
Test [8] relates to HeLa. As to the kind of experiment: Cell cycle arrest in human HeLa cells assessed as accumulation at G2/M phase at 0.5 uM after 48 hrs by propidium iodide staining based flow cytometry (reference value: 12.91%). Type of test: functional.
The next test deals with Tubulin (Homo sapiens) (UniProt P68371+Q9H4B7+P0DPH7+P68366+Q13509+Q71U36+P04350+Q3ZCM7+P07437+P68363+Q9BQE3+Q6PEY2+Q13885+Q9BVA1+Q9BUF5). The test can be described thus: Inhibition of tubulin (unknown origin) polymerization at 10 uM relative to control. It is filed as protein-complex assay. A digest of the protocol:
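Tubulin polymerization inhibition measured with compound at a final concentration of 10 μM, expressed as percent inhibition.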

The target in a further test is Tubulin. The test can be described thus: Inhibition of tubulin (unknown origin) polymerization. It is filed as protein-complex assay, Homo sapiens.

Usually IC50 stands for the point on the concentration scale where inhibition reaches its midpoint. A word on the inhibition: it is the share of the control response that was lost under treatment. Low values mean a weak effect, high ones a strong effect. For the molecule `CCc1ccc(NC(=O)CSc2nnc(-c3cc(OC)c(OC)c(OC)c3)n2N)cc1`, the IC50 in the test with MCF7 is 25.4 µM; in the test on HeLa [1], 0.05 µM; in the test on HCT-116, 71.4 µM; in the test with HT-29, 0.84 µM; in the test with HEK293, more than 100 µM. Moreover, the Activity entry in the test on HeLa [2] was “Dose-dependent effect”; with HeLa [3] it was 47.35%; in the test with HeLa [4], 43.23%; with HeLa [5], 25.35%; in the test with HeLa [6], 2%; in the test on HeLa [7], 27.3%. Also, the Activity in the test with HeLa [8] was 54.77%. For the same molecule, the inhibition at Tubulin (Homo sapiens) was determined as 38%.
As to `COc1cc(-c2nnc(SCC(=O)c3ccc(Cl)cc3)n2-n2cccc2)cc(OC)c1OC`, the IC50 with MCF7, in the test on HeLa [1], in the test with HCT-116 and in the test on HT-29 was more than 100 µM in each case.
In the case of `COc1cc(-c2nnc(SCC(=O)Nc3cccc(C)c3)n2N)cc(OC)c1OC`, the IC50 with MCF7 was 47.1 µM; in the test on HeLa [1] it was 2.96 µM; in the test with HCT-116, more than 100 µM; with HT-29, 4.87 µM. In addition, the inhibition at Tubulin (Homo sapiens) was 25%.
Regarding `CCCc1ccc(NC(=O)CSc2nnc(-c3cc(OC)c(OC)c(OC)c3)[nH]2)cc1`, the IC50 in the test on MCF7, in the test on HeLa [1], in the test with HCT-116 and with HT-29 was more than 100 µM in each case.
On to `CCc1ccc(NC(=O)CSc2nnc(-c3cc(OC)c(OC)c(OC)c3)[nH]2)cc1`, for which the IC50 in the test on MCF7 is more than 100 µM; in the test with HeLa [1] it was 33.9 µM; in the test with HCT-116, more than 100 µM; with HT-29 it was more than 100 µM. Further, on Tubulin (Homo sapiens), the inhibition amounted to 11%.
On to `COc1ccc(NC(=O)CSc2nnc(-c3cc(OC)c(OC)c(OC)c3)n2N)cc1O`, for which the IC50 was more than 100 µM in the test with MCF7, 34.8 µM with HeLa [1], more than 100 µM with HCT-116 and more than 100 µM in the test with HT-29.
Take `COc1cc(-c2nnc(SCC(=O)Nc3ccc(N4CCCCC4)cc3)n2N)cc(OC)c1OC`: the IC50 was more than 100 µM in the test with MCF7, 54.9 µM in the test with HeLa [1], more than 100 µM in the test with HCT-116 and 75.3 µM in the test with HT-29.
With `COc1cc(-c2nnc(SCC(=O)Nc3ccc(C)c(C)c3)n2N)cc(OC)c1OC`, the IC50 in the test on MCF7 is more than 100 µM; in the test on HeLa [1], 0.88 µM; in the test with HCT-116, more than 100 µM; with HT-29, 1.21 µM. The inhibition against Tubulin (Homo sapiens) worked out at 18%.
Turning to `COc1ccc(/C=C\c2cc(OC)c(OC)c(OC)c2)cc1O` [COMBRETASTATIN A4], the IC50 in the test with HeLa [1] was found to be 0.007 µM; in the test with HT-29 it was 1.96 µM.
Regarding `COc1cccc(NC(=O)CSc2nnc(-c3cc(OC)c(OC)c(OC)c3)n2N)c1`, the IC50 in the test with MCF7 stood at 52.6 µM; in the test with HT-29, 3.15 µM.
Regarding `COc1ccc(NC(=O)CSc2nnc(-c3cc(OC)c(OC)c(OC)c3)n2N)cc1`, the IC50 in the test on MCF7 was more than 100 µM; in the test with HeLa [1], 2.96 µM; in the test with HCT-116, 61.1 µM; in the test with HT-29, 15.2 µM. At Tubulin (Homo sapiens), this molecule had an inhibition of 24%.
As to `COc1cc(-c2nnc(SCC(=O)Nc3c(C)cc(C)cc3C)n2N)cc(OC)c1OC`, the IC50 with MCF7 was more than 100 µM; with HeLa [1], 82.8 µM; in the test on HCT-116, more than 100 µM; in the test on HT-29, more than 100 µM.
As for `COc1cc(-c2nnc(SCC(=O)Nc3ccc(C)cc3)n2-n2cccc2)cc(OC)c1OC`, the IC50 in the test with MCF7 is more than 100 µM; with HeLa [1] it was more than 100 µM; in the test with HCT-116 it was 26.6 µM; in the test on HT-29, 2.94 µM. At Tubulin (Homo sapiens), this molecule came in with an inhibition of 17%.
For the molecule `COc1ccc(NC(=O)CSc2nnc(-c3cc(OC)c(OC)c(OC)c3)n2-n2cccc2)cc1`, the IC50 in the test with MCF7, in the test on HeLa [1], in the test on HCT-116 and in the test with HT-29 was more than 100 µM each time.
As to `COc1cccc(NC(=O)CSc2nnc(-c3cc(OC)c(OC)c(OC)c3)[nH]2)c1`, the IC50 in the test on MCF7, in the test on HeLa [1], in the test on HCT-116 and with HT-29 was more than 100 µM each time.
In the case of `CCCc1ccc(NC(=O)CSc2nnc(-c3cc(OC)c(OC)c(OC)c3)n2N)cc1`, the IC50 in the test with MCF7 was 41.2 µM; in the test with HeLa [1], 18.7 µM; in the test on HCT-116, 41.8 µM; in the test on HT-29 it was 50.8 µM. Further, at Tubulin (Homo sapiens), the inhibition is 19%.
Take `COc1cc(-c2nnc(SCC(=O)Nc3ccc(C(C)C)cc3)n2N)cc(OC)c1OC`: the IC50 is more than 100 µM with MCF7, 13.7 µM in the test with HeLa [1], 74.8 µM in the test on HCT-116 and more than 100 µM in the test with HT-29.
For the molecule `COc1ccc(NC(=O)CSc2nnc(-c3cc(OC)c(OC)c(OC)c3)n2N)cc1OC`, the IC50 in the test on MCF7 is more than 100 µM; with HeLa [1], 54.2 µM; in the test with HCT-116, more than 100 µM; in the test with HT-29 it was more than 100 µM.
Take `COc1cc(-c2nnc(SCC(=O)N(C)c3ccc(C)cc3)n2N)cc(OC)c1OC`: the IC50 was more than 100 µM in the test with MCF7, 21.3 µM in the test with HeLa [1], more than 100 µM with HCT-116 and more than 100 µM in the test with HT-29. Moreover, on Tubulin (Homo sapiens), the inhibition came out at 21%.
Turning to `COc1ccccc1NC(=O)CSc1nnc(-c2cc(OC)c(OC)c(OC)c2)n1N`, the IC50 with MCF7 is more than 100 µM; in the test on HeLa [1] it was 0.16 µM; in the test with HCT-116 it was 82.9 µM; with HT-29, 0.13 µM; in the test with HEK293 it was more than 100 µM. Also, the inhibition on Tubulin (Homo sapiens) worked out at 25%.
For the molecule `COc1cc(-c2nnc(SCC(=O)Nc3ccc(C)cc3)[nH]2)cc(OC)c1OC`, the IC50 with MCF7, in the test with HeLa [1], in the test with HCT-116 and in the test on HT-29 was more than 100 µM in each case.
With `COc1cc(-c2nnc(SCC(=O)Oc3ccc(C)cc3)n2N)cc(OC)c1OC`, the half-maximal inhibitory concentration (IC50) with MCF7, in the test with HeLa [1], in the test on HCT-116 and in the test with HT-29 was more than 100 µM in each case.
Take `COc1cc(-c2nnc(SCC(=O)Nc3ccc(N(C)C)cc3)n2N)cc(OC)c1OC`: the IC50 was more than 100 µM with MCF7, 23.8 µM with HeLa [1], more than 100 µM with HCT-116 and 43.1 µM with HT-29.
Regarding `COc1ccc(NC(=O)CSc2nnc(-c3cc(OC)c(OC)c(OC)c3)[nH]2)cc1O`, the IC50 in the test with MCF7, in the test with HeLa [1], in the test on HCT-116 and with HT-29 was more than 100 µM each time.
Consider `COc1cc(-c2nnc(SCC(=O)Nc3ccc(C)cc3F)n2N)cc(OC)c1OC`, for which the IC50 with MCF7 was more than 100 µM; in the test on HeLa [1], 0.04 µM; in the test with HCT-116 it was more than 100 µM; in the test with HT-29, 0.13 µM; in the test on HEK293 it was 61.1 µM.
On to `COc1cc(-c2nnc(SCC(=O)Nc3ccc(C)cc3)n2N)cc(OC)c1OC`, for which the IC50 amounted to 26.8 µM in the test on MCF7, 1.61 µM with HeLa [1], 0.82 µM in the test on HT-29 and 5.9 µM at Tubulin. This molecule gave an inhibition against Tubulin (Homo sapiens) of 55%.
With `COc1ccc(NC(=O)CSc2nnc(-c3cc(OC)c(OC)c(OC)c3)[nH]2)cc1`, the half-inhibitory concentration (IC50) with MCF7, in the test on HeLa [1], with HCT-116 and with HT-29 was more than 100 µM in each case.
`COc1ccc(NC(=O)CSc2nnc(-c3cc(OC)c(OC)c(OC)c3)n2-n2cccc2)cc1OC`: the IC50 in the test on MCF7, in the test on HeLa [1], in the test on HCT-116 and with HT-29 was more than 100 µM throughout.
For the molecule `COc1cc(-c2nnc(SCC(=O)Nc3ccc(C(C)(C)C)cc3)n2N)cc(OC)c1OC`, the IC50 was more than 100 µM with MCF7, 49.6 µM with HeLa [1], more than 100 µM with HCT-116 and more than 100 µM in the test on HT-29.
For the molecule `COc1cc(-c2nnc(SCC(=O)c3ccc(C)cc3)n2-n2cccc2)cc(OC)c1OC`, the IC50 in the test on MCF7, in the test with HeLa [1], with HCT-116 and with HT-29 was more than 100 µM throughout.
As for `COc1cc(-c2nnc(SCC(=O)NC3CCCCC3)n2N)cc(OC)c1OC`, the IC50 was 80.6 µM in the test on MCF7, 59.7 µM in the test with HeLa [1], more than 100 µM in the test on HCT-116 and more than 100 µM in the test on HT-29.
